Test results published in ChEMBL document CHEMBL4765378, “Discovery of simplified benzazole fragments derived from the marine benzosceptrin B as necroptosis inhibitors involving the receptor interacting protein Kinase-1” (Eur J Med Chem, 2020).

Assays:
TERT-RPE1 = assay: Cytotoxicity against human TERT-RPE1 cells assessed as increase in LDH release at 0.01 to 50 uM measured after 24 hrs by CyQUANT reagent based assay; assay type: cell-based; settings: tert-rpe1, 24 h, dose 0.01-50 µM
How it was run: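 hTERT RPE-1 cells (DMEM-F12-Glutamax, 10% FCS, 37 °C, 5% CO2) exposed 24 h to compound from 0.01 to 50 μM; viability measured.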

CDK9/cyclin T1 = CDK9/cyclin T1 (Homo sapiens, UniProt P50750); assay: Inhibition of human recombinant CDK9/cyclin T expressed in baculovirus infected Sf9 insect cells using YSPTSPSYSPTSPSYSPTSPSKKKK as substrate by ADP-glo assay
CDK9/cyclin T1, sequence (O60563 whole entry): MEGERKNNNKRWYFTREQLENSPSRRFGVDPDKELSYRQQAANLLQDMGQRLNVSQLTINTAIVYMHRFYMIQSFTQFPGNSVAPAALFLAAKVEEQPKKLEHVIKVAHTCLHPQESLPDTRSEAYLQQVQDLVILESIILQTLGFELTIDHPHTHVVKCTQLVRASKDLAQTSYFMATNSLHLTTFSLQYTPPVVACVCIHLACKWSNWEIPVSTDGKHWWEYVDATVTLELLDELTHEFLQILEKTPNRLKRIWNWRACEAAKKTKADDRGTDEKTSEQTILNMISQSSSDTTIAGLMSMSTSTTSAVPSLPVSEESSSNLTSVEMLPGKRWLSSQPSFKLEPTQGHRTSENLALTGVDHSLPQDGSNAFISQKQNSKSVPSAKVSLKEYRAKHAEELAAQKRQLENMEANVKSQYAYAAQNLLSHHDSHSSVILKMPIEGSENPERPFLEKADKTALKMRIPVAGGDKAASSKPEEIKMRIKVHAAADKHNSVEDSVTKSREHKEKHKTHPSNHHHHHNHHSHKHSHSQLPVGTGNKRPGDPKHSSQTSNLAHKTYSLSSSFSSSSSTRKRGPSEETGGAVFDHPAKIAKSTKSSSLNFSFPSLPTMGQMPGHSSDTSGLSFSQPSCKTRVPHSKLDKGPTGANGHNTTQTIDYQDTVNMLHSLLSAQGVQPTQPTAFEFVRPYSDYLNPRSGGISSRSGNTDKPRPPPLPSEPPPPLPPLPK
CDK9/cyclin T1, sequence (P50750 whole entry): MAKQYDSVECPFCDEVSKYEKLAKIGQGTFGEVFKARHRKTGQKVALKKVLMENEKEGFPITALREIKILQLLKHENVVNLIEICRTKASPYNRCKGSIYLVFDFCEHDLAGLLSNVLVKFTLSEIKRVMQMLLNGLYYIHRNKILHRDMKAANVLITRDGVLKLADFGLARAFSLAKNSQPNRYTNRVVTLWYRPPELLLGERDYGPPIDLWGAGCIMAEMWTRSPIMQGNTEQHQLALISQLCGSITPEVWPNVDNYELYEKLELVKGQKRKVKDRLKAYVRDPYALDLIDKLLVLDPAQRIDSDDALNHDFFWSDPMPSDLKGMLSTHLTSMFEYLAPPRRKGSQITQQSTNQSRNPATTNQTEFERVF

[1] = target: T1, Receptor-interacting serine/threonine-protein kinase 1 (Homo sapiens) (UniProt Q13546); assay: Inhibition of RIPK1 in human FADD-deficient Jurkat I 2.1 cells assessed as protection against TNFalpha-induced necroptosis measured after 24 hrs by MTS assay
T1 sequence (whole entry): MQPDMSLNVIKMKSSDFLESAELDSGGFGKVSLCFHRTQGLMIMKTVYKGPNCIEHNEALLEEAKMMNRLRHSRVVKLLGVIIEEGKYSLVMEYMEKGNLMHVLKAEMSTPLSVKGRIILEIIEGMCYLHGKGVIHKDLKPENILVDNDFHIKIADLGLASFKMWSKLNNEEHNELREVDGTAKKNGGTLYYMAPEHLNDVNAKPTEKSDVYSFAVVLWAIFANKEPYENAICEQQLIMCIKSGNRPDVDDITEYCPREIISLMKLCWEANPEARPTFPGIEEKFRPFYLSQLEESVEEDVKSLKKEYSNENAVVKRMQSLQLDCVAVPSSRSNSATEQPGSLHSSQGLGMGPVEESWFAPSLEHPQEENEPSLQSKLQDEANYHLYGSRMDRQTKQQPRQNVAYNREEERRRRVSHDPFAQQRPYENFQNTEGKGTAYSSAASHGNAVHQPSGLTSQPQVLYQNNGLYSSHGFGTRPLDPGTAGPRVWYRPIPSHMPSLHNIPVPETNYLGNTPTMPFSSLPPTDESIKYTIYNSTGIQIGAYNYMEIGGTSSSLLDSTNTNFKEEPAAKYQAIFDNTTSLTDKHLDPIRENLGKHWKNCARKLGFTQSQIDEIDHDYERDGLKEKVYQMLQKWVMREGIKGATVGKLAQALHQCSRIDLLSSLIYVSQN

[2] = target: Receptor-interacting serine/threonine-protein kinase 3 (Homo sapiens, UniProt Q9Y572); assay: Inhibition of recombinant human RIPK3 expressed in baculovirus infected Sf9 insect cells using myelin basic protein as substrate by ADP-Glo assay
Receptor-interacting serine/threonine-protein kinase 3, sequence (Q9Y572 whole entry): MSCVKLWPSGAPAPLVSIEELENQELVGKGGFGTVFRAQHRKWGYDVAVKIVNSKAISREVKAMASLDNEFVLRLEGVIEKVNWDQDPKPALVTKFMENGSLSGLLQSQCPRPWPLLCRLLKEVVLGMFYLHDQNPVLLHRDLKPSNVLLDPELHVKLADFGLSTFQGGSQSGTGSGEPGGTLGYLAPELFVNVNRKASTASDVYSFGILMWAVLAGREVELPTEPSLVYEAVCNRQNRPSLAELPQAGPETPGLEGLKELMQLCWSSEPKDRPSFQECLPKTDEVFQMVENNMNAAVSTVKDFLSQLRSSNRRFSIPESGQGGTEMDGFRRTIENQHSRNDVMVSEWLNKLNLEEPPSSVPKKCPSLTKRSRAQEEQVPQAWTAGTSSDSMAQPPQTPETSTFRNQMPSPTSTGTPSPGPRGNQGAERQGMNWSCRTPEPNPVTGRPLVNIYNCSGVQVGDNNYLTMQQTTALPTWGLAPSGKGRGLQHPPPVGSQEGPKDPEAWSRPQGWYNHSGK

[3] = target: Dual specificity protein kinase CLK1 (Mus musculus, UniProt P22518); assay: Inhibition of mouse recombinant CLK1 expressed in bacterial expression system using GRSRSRSRSRSR as substrate by ADP-glo assay
Dual specificity protein kinase CLK1, sequence (P22518 whole entry, the tested form may be a part): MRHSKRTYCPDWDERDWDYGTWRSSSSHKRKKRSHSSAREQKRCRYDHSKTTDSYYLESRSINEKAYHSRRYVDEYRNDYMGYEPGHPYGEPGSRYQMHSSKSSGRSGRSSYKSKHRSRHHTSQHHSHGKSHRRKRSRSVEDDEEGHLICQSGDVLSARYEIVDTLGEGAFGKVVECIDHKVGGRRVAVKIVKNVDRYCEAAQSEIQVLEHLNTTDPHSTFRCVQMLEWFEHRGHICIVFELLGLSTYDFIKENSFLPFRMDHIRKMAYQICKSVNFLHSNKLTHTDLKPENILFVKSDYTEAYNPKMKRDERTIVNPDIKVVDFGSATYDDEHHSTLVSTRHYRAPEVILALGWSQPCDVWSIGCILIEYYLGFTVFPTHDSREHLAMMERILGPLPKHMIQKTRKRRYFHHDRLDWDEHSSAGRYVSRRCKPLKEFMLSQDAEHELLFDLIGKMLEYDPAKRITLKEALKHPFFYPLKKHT

[4] = target: T2, Receptor-interacting serine/threonine-protein kinase 1 (Homo sapiens, UniProt Q13546); assay: (§1) Inhibition of recombinant human RIPK1 kinase domain (8 to 322 residues) using myelin basic protein as substrate measured after 120 mins by [gamma-32P]ATP based scintillation counting method
T2 sequence (Q13546 whole entry): T1 sequence (whole entry)

[5] = target: T1, Receptor-interacting serine/threonine-protein kinase 1 (Homo sapiens); assay: as §1
Aurora kinase B = Aurora kinase B (Homo sapiens, UniProt Q96GD4); assay: Inhibition of recombinant human AURKB expressed in baculovirus infected Sf9 insect cells using myelin basic protein as substrate by ADP-Glo assay
Aurora kinase B, sequence (Q96GD4 whole entry, the tested form may be a part): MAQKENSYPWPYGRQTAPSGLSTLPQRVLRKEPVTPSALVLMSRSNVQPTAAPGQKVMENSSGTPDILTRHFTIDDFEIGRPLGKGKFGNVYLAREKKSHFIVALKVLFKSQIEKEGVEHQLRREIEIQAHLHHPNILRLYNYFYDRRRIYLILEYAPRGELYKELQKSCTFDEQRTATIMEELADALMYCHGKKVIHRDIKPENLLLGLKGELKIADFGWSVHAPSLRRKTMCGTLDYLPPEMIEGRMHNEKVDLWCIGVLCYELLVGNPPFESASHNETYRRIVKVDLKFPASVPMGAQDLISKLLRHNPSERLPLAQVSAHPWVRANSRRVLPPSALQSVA

[6] = target: Dual specificity tyrosine-phosphorylation-regulated kinase 1A (Rattus norvegicus, UniProt Q63470); assay: Inhibition of recombinant rat DYRK1A kinase domain (1 to 499 residues) expressed in bacterial expression system using KKISGRLSPIMTEQ as substrate by ADP-glo assay
CDK2/Cyclin A2 = CDK2/Cyclin A2 (Homo sapiens, UniProt P24941); assay: Inhibition of human CDK2/cyclin A using histone H1 as substrate by ADP-glo assay; assay type: protein-complex assay
[7] = target: T3, Tyrosine-protein kinase JAK3 (Homo sapiens, UniProt P52333); assay: Inhibition of recombinant human JAK3 C-terminal domain (781 to 1124 residues) expressed in baculovirus infected Sf9 insect cells using GGEEEEYFELVKKKK as substrate by ADP-glo assay
T3 sequence (P52333 whole entry): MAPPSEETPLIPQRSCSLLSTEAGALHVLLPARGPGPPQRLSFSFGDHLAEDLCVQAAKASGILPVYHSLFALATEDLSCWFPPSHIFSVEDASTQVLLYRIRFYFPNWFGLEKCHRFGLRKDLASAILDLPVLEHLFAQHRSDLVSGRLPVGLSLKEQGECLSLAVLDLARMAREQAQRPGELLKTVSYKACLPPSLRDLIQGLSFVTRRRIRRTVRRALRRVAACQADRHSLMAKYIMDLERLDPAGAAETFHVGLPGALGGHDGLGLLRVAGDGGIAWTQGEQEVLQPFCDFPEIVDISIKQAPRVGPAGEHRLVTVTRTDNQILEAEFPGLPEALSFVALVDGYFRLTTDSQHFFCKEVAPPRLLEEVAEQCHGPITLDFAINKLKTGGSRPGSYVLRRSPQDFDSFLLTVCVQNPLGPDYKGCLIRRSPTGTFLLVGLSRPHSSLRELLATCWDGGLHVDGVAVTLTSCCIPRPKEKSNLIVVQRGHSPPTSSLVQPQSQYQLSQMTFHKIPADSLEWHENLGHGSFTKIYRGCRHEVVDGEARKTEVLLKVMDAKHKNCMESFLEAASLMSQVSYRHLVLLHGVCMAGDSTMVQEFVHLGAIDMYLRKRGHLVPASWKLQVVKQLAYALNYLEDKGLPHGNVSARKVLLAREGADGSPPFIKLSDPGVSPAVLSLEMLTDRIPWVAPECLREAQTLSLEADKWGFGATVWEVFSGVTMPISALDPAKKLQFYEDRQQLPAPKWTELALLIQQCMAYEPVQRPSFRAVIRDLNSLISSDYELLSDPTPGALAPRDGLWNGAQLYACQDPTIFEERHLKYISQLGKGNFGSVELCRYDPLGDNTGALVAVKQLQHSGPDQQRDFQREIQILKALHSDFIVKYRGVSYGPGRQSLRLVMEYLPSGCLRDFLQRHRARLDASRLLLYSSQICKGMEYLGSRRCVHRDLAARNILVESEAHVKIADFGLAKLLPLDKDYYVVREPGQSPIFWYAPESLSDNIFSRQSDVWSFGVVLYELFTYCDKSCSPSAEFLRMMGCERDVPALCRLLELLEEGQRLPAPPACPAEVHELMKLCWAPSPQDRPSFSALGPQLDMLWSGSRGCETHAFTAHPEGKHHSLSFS

[8] = Cytotoxicity against human FADD-deficient Jurkat I 2.1 cells assessed as reduction in cell viability at 10 uM measured after 24 hrs by MTS assay; assay type: cell-based; settings: jurkat i 2.1, 24 h
[9] = target: Tyrosine-protein kinase ABL1 (Homo sapiens, UniProt P00519); assay: Inhibition of recombinant human ABL1 (118 to 535 residues) expressed in baculovirus infected Sf9 insect cells using EAIYAAPFAKKK as substrate by ADP-glo assay
Tyrosine-protein kinase ABL1, sequence (P00519 whole entry, the tested form may be a part): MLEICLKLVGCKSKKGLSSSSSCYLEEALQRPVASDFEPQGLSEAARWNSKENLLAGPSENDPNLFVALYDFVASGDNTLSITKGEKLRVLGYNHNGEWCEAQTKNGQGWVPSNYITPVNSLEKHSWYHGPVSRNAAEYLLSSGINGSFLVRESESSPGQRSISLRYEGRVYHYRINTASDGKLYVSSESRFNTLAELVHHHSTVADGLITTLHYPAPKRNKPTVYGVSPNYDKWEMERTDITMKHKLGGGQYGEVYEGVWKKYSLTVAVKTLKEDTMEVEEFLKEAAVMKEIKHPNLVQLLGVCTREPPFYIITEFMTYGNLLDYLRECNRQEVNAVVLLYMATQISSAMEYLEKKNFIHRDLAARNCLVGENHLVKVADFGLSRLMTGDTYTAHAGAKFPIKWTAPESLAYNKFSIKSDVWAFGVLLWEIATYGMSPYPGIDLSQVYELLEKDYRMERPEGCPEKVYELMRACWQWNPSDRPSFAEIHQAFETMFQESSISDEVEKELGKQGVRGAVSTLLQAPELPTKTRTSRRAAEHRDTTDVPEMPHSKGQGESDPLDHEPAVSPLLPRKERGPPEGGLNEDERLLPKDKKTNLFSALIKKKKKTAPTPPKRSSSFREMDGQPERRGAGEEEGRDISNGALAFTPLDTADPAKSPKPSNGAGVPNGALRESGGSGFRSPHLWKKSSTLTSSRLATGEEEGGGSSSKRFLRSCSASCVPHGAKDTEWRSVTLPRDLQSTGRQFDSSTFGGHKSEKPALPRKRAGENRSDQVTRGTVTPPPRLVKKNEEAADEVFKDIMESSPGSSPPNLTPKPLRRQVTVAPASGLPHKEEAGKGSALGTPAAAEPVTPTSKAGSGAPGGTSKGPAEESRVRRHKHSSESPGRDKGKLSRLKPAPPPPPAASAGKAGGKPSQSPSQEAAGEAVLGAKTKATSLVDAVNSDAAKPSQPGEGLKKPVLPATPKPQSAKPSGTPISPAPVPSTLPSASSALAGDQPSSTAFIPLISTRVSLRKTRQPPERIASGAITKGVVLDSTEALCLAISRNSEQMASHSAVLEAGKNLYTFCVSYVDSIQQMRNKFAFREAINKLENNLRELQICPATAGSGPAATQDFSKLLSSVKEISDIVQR

| IC50 (CDK9/cyclin T1) | IC50 [2] | IC50 [3] | IC50 [4] | inhibition [5] | IC50 (Aurora kinase B) | IC50 [6] | IC50 (CDK2/Cyclin A2) | IC50 [7] | IC50 [9] | SMILES | Activity (TERT-RPE1) | inhibition [1] | Activity [8] |
| --- | --- | --- | --- | --- | --- | --- | --- | --- | --- | --- | --- | --- | --- |
| > 10000 nM | > 10 µM | > 10000 nM | 2.89 µM | Dose-dependent effect | > 10 µM | 2210 nM | > 10 µM | > 10 µM | > 10 µM | CCCCNc1nc2cc([N+](=O)[O-])ccc2s1 | Non-Toxic | Dose-dependent effect | Non-Toxic |
| 480 nM | > 10 µM | 800 nM | 12.1 µM | Dose-dependent effect | > 10 µM | 1800 nM | > 10 µM | > 10 µM | > 10 µM | CCCCNc1nc2ccc([N+](=O)[O-])cc2[nH]1 | Non-Toxic | Dose-dependent effect | Non-Toxic |
